For one data set, the species on record is Homo sapiens. Description: Selectivity ratio of IC50 for recombinant human PARP2 to IC50 for recombinant human PARP1. An outline of the steps: (§1)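 Human recombinant PARP2 (and PARP1) expressed and purified, inhibition measured by ELISA, with AZD2281 as positive control. IC50 from concentration–response fitting.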
In data set [1] the target is T1, Poly [ADP-ribose] polymerase 1 (Homo sapiens, UniProt P09874). Description: Inhibition of PARP1 in human MX1 cells assessed as potentiation of temozolomide-induced cytotoxicity at 10 uM after 72 hrs by MTT assay relative to temozolomide alone. The class given is cell-based. An outline of the steps:
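MX-1 cells seeded at 2000/well and exposed for 72 h to TMZ (0–0.5 mmol/L) with or without PARP inhibitor fixed at 10 μmol/L. Survival read by MTT. PF50 = IC50 of TMZ alone / IC50 of TMZ + inhibitor.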
On the technique in general: Tetrazolium dyes change colour on reduction, which living cells bring about.

Data set [2] addresses T1, Poly [ADP-ribose] polymerase 1. The data set is described as follows: Inhibition of recombinant human PARP1 expressed in Escherichia coli BL21(DE3) using histone as substrate measured after 1 hr in presence of biotinylated NAD+ by ELISA.
Data set [3] concerns MX1. The data set is described as follows: Anti-tumor activity against human MX1 cells xenografted in BALB/c mouse assessed as tumor growth inhibition at 50 mg/kg, po administered once daily via gavage for 5 days measured after 11 days in presence of temozolomide relative to control. The class given is functional. An outline of the steps: (§2)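 Female athymic BALB/c nude mice, 8–10 weeks old, implanted s.c. with 1×10^6 MX-1 cells in 0.1 mL PBS. Day 6: grouped at 6/group, tumors 100–300 mm³. Oral gavage once daily. TMZ 50 mg/kg/day for 5 days; single-agent test compound 50 mg/kg/day for 10 days; combinations both orally for 5 days. Body weight and tumor volume measured twice weekly; euthanized day 11.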
(In general: Xenograft models place foreign cells or tissue in a host animal.)

Data set [4] deals with Mus musculus. Description: Toxicity in BALB/c mouse assessed as change in body weight at 50 mg/kg, po administered once daily via gavage for 10 days measured twice every week up to 11 days (reference value: 5.32 g). Particulars: in vivo. The class given is organism-based. The gist of the method:
as §2

Data set [5] has as its system MX1. Description: Anti-tumor activity against human MX1 cells xenografted in BALB/c mouse assessed as tumor weight at 50 mg/kg, po administered once daily via gavage for 10 days measured after 11 days (reference value: 4.09 +/- 0.64 g). It is filed as functional. An outline of the steps:
as §2

Data set [6] relates to Mus musculus. The data set is described as follows: Toxicity in BALB/c mouse assessed as change in body weight at 25 mg/kg, po administered once daily via gavage for 5 days in presence of temozolomide measured twice every week up to 11 days (reference value: 5.32 g). The class given is organism-based. The conditions noted are these: in vivo. An outline of the steps:
as §2

Data set [7] deals with MX1. Description: Anti-tumor activity against human MX1 cells xenografted in BALB/c mouse assessed as tumor growth inhibition at 50 mg/kg, po administered once daily via gavage for 5 days measured after 11 days in presence of temozolomide relative to temozolomide. It is filed as functional. An outline of the steps: as §2
Data set [8] has as its target Poly [ADP-ribose] polymerase 2 (Homo sapiens, UniProt Q9UGN5). The data set is described as follows: Inhibition of recombinant human PARP2 expressed in Escherichia coli BL21(DE3) using histone as substrate measured after 1 hr in presence of biotinylated NAD+ by ELISA. An outline of the steps:
as §1
On the technique in general: An ELISA detects its analyte on a solid surface through an enzyme-linked reagent.

Data set [9] relates to MX1. Description: Anti-tumor activity against human MX1 cells xenografted in BALB/c mouse assessed as tumor growth inhibition at 50 mg/kg, po administered once daily via gavage for 10 days measured after 11 days relative to control. It is filed as functional. The gist of the method: as §2
The test system of data set [10] is MX1. The data set is described as follows: Anti-tumor activity against human MX1 cells xenografted in BALB/c mouse assessed as tumor growth inhibition at 25 mg/kg, po administered once daily via gavage for 5 days measured after 11 days in presence of temozolomide relative to temozolomide. It is filed as functional. An outline of the steps: as §2
Data set [11] relates to MX1. The data set is described as follows: Anti-tumor activity against human MX1 cells xenografted in BALB/c mouse assessed as tumor weight at 50 mg/kg, po administered once daily via gavage for 5 days measured after 11 days in presence of temozolomide (reference value: 4.09 +/- 0.64 g). It is filed as functional. An outline of the steps:
as §2

Data set [12] has as its system MX1. The data set is described as follows: Anti-tumor activity against human MX1 cells xenografted in BALB/c mouse assessed as tumor growth inhibition at 25 mg/kg, po administered once daily via gavage for 5 days measured after 11 days in presence of temozolomide relative to control. The class given is functional. An outline of the steps: as §2
For data set [13], the system named is Mus musculus. Description: Toxicity in BALB/c mouse assessed as change in body weight at 50 mg/kg, po administered once daily via gavage for 5 days in presence of temozolomide measured twice every week up to 11 days (reference value: 5.32 g). The class given is organism-based. The conditions noted are these: in vivo. The gist of the method: as §2
The subject of data set [14] is MX1. The data set is described as follows: Anti-tumor activity against human MX1 cells xenografted in BALB/c mouse assessed as tumor weight at 25 mg/kg, po administered once daily via gavage for 5 days measured after 11 days in presence of temozolomide (reference value: 4.09 +/- 0.64 g). It is filed as functional. The gist of the method: as §2
[15] abbreviates: Mus musculus, MX1, po, read-out: TGI.

One may read the IC50 as the concentration that gives 50% inhibition. Usually T/C stands for the result in the treated group divided by that in the control group, in per cent.

T1 sequence (P09874 whole entry): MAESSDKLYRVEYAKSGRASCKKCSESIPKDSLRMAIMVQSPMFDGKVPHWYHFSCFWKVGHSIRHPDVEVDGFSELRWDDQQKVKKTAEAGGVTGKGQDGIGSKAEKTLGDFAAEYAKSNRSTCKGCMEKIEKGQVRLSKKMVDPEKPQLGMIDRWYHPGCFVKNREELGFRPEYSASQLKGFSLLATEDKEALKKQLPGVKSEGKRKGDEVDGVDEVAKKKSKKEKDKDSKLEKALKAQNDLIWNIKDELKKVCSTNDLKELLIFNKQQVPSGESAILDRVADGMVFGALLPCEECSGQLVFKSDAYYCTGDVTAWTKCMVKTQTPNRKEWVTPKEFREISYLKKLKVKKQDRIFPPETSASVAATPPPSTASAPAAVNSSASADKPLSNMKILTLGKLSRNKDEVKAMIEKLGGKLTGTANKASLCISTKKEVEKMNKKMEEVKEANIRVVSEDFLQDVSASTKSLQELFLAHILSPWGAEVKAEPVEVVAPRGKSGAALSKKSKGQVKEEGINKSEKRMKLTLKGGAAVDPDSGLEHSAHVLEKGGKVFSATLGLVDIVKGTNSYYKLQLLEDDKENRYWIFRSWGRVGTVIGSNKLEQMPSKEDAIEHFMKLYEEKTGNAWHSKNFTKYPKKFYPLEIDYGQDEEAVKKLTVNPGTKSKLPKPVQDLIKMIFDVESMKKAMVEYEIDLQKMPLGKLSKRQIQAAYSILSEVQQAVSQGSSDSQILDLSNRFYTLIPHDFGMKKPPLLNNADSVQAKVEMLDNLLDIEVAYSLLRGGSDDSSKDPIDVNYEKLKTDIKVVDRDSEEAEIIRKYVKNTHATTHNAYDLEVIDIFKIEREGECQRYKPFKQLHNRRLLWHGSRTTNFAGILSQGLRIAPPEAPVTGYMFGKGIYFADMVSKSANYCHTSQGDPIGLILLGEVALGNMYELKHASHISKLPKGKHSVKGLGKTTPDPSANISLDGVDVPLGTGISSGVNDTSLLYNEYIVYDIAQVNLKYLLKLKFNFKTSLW
Chain of Poly [ADP-ribose] polymerase 2 (Q9UGN5 whole entry): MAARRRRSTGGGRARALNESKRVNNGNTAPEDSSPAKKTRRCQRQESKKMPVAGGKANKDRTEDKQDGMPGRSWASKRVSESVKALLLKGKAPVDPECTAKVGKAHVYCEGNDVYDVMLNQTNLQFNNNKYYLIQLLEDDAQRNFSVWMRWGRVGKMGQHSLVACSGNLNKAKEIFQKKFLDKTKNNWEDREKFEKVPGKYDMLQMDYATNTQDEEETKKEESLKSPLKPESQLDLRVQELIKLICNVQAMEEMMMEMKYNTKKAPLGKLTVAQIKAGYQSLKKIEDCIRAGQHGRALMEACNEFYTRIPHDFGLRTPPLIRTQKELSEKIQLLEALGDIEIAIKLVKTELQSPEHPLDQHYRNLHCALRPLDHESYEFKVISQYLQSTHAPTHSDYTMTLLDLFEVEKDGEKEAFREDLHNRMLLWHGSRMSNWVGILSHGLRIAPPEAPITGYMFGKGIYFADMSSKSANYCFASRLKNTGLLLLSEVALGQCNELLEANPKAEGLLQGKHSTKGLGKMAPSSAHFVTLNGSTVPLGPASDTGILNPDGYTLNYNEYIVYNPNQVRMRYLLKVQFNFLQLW

Turning to `CC(C)(C)CN1CCC(NC(=O)c2nc3c(C(N)=O)cc(F)cc3[nH]2)CC1`, the Ratio IC50 in the data set listed under Homo sapiens was < 10. Moreover, the PF50 in data set [1] came out at 7.1. Also, the IC50 in data set [2] turned out to be 17 nM; in data set [8], 74 nM. Besides, the T/C in the data set on MX1 [3] was 12%; in the data set with MX1 [7], 32%; in the data set with MX1 [9] it was 91%; with MX1 [10] it was 94%; in the data set with MX1 [12] it was 36%. Besides, the inhibition in vivo at 50 mg/kg stood at 88% in the data set on MX1 [3] (setting [15]), 68% with MX1 [7] (setting [15]) and 9% in the data set on MX1 [9] (setting [15]). Moreover, the Activity in the data set with Mus musculus [4] is given as 5 g; in the data set on MX1 [5], 3.73 g; with Mus musculus [6] it was 0.23 g; with MX1 [11] it was 0.5 g; in the data set with Mus musculus [13] it was -0.79 g; in the data set with MX1 [14] it was 1.47 g. In addition, the inhibition in vivo at 25 mg/kg came out at 6% with MX1 [10] (setting [15]) and 64% in the data set on MX1 [12] (setting [15]).

(Values after ChEMBL document CHEMBL4028811, “Discovery of 2-substituted 1H-benzo[d]immidazole-4-carboxamide derivatives as novel poly(ADP-ribose)polymerase-1 inhibitors with in vivo anti-tumor activity” (Eur J Med Chem, 2017).)
